High-throughput results as filed in PubChem.
An excerpt weighted towards active compounds, which were near 3% of everything screened.
hiPSC survival = enhancers of human iPSC single-cell survival; hiPSC single-cell survival, ATPlite luminescence; 100% = ROCK inhibitor wells, 0% = DMSO; survival enhancement, % at 20 µM; 0.044% of 360,000 active; in the data active = survival enhancement above about 18%;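 note: cells exposed to compounds for 16 hours before the ATP read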
Apaf1 inhib = human Apaf-1 inhibition | reconstituted apoptosome caspase-3 activity, DEVD-Rh110 fluorescence | inhibition, % at 20 µM | 0.71% of 330,000 active | AID 489030; active = inhibition of at least 40% at 20 µM;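 note: plate controls were DMSO wells for no effect and DEVD-CHO caspase inhibitor wells for full effect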
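detection = Rh110 fluorescence intensity | test system = biochemical Apaf-1 apoptosome reconstitution | also added = cytochrome c and DEVD-Rh110 substrate | schedule = 30 min plus 50 min, RT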
Exocytosis inh = blocks lytic granule exocytosis. TALL-104 LAMP-1 surface exposure, flow cytometry; cells stimulated with thapsigargin and PMA. inhibition, % at 10 µM. 0.66% of 360,000 active;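 active = inhibition above about 55%, limit read from the data; inconclusive = no clear call, values can overlap the other calls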
MPTP block = permeability transition pore inhibition | inhibition, % at 10 µM | 1.4% of 360,000 active | isolated mouse mitochondria, Ca2+ swelling absorbance, 30 min | AID 602449;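 active = inhibition of 50% or more, scaled per plate between neutral and stimulator controls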;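 note: 0% = DMSO wells given calcium and 100% = 1 mM EGTA wells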
beta cell repl = inducers of beta-cell replication in MIN6 cells. MIN6 cells proliferation, ATPlite luminescence, 48 h; cells starved in 0.2% serum; 100% = growth in 10% serum. proliferation, % at 10 µM. 0.29% of 330,000 active. AID 2380;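 active = compounds whose signal lies at least 3.5 SD above the mean of all wells on their plate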;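 note: 0% = DMSO-treated cells in low-serum medium and 100% = 10% serum control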
UBC13 inh = inhibitors of human UBC13 polyubiquitin chain formation. P61088. TR-FRET. inhibition, % at 20 µM. 0.47% of 330,000 active. AID 485273; in the data active = inhibition above about 45%, passing the limit was not always enough; inconclusive = no clear call, values can overlap the other calls
* marks the source's active call; other numbers are inactive results; ? = inconclusive; . = not tested or not shown.

SMILES	hiPSC survival	Apaf1 inhib	Exocytosis inh	MPTP block	beta cell repl	UBC13 inh
COc1ccc(Cn2c(O)c(C=NCCCn3ccnc3)c(=O)[nH]c2=O)cc1	17.5*	6.1	-0.3	-13.0	-3.2	1.0
COc1ccc(-n2nnnc2C(CCSC)N2CCC(n3c(=O)[nH]c4ccccc43)CC2)cc1 (stereo not drawn)	1.0	.	-1.3	-3.2	.	.
COC(=O)C1=C(c2ccc(Cl)c(C(F)(F)F)c2)C[C@@H]2CC[C@H]1N2C(=O)NCCCOC(C)C	-2.0	23.2	4.5	-2.3	-2.6	-13.0
NCCc1cc(O)c(O)cc1O	-2.5	.	-5.9	3.5	.	.
CC(C)COC(=O)c1ccccc1C(=O)OCC(C)C	3.4	-2.9	-6.2	-0.1	-1.3	7.3
CCOCCCn1c(N)c(C(=O)Nc2sc3c(c2C(=O)OC)CCCC3)c2nc3ccccc3nc21	-1.9	-0.7	1.2	3.5	-3.9	4.1
Cc1cccc(-n2c(/C=C/c3ccccn3)nc3ccccc3c2=O)c1	-0.1	-9.0	4.4	2.9	1.4	-7.1
Clc1ccc(C[n+]2c(-c3ccccc3)cc(-c3ccccc3)cc2-c2ccccc2)cc1	-4.4	52.2*	23.7	23.3	-8.5	46.6*
C=C1C(C)C2C(Cc3ccccc3)NC(=O)C23OC(=O)/C=C/C(O)CCCC(C)C/C=C/C3C1O (stereo not drawn)	30.4*	.	9.1	-1.1	.	.
O=C(O)C1C2c3ccccc3C(O)C1(C(=O)O)c1ccccc12 (stereo not drawn)	1.0	.	4.3	-2.2	.	.
COc1c2c(cc3c1OCO3)CCN(C)C2	0.1	-8.4	-2.0	-0.1	-3.7	-6.1
CCCCCCn1c(N)c(C(=O)NCCN2CCOCC2)c2nc3ccccc3nc21	0.1	51.8*	18.8	0.9	-5.4	-1.1
CC(=O)c1c(O)n(-c2cccc(Cl)c2)c(=O)[nH]c1=O (tested in a mixture with another compound)	0.1	0.4	-0.9	0.7	-2.3	-2.6
COCC(C)OC(=O)c1c(N)n(Cc2ccco2)c2nc3ccccc3nc12 (stereo not drawn)	3.1	60.7*	-0.8	-1.5	-2.0	-23.1
CN[C@@H]1C[C@@H](c2ccc(Cl)c(Cl)c2)c2ccccc21	.	39.0	.	.	-7.7	46.3*
C[C@@H]1COc2cccc(N3CCN(C)CC3)c2S(=O)(=O)N1	0.1	.	-5.4	1.6	.	.
c1cc2c(cc1-c1ccc3c(c1)OCO3)CNCc1cnnn1-2	-1.3	.	2.1	-0.6	.	.
CC(C)n1c(O)c(C2c3cc(Cl)ccc3Oc3[nH]c(=O)n(C(C)C)c(=O)c32)c(=O)[nH]c1=O (stereo not drawn)	26.0*	.	0.5	0.8	.	.
Oc1ccccc1-[n+]1c(-c2ccccc2)cc(-c2ccccc2)c(O)c1-c1ccccc1	2.0	18.7	74.4*	1.0	-8.0	-8.9
C=C1C(=O)O[C@@H]2C[C@@H](C)[C@@H]3C=CC(=O)[C@@]3(C)[C@@H](O)[C@H]12	81.5*	-3.7	3.1	-1.8	-7.8	9.1
N#Cc1ncc(N=Cc2ccc(N(CCCl)CCCl)cc2)s1	-0.1	.	5.8	0.6	.	.
CCOc1ccc(-c2cc(C)[n+](CCc3ccc(OC)c(OC)c3)c(-c3ccc(OCC)cc3)c2)cc1	-0.7	11.1	57.0*	-1.5	-5.2	24.4
FC(F)(F)c1ccc(-c2ccc3c(c2)CNCc2cnnn2-3)cc1	-0.6	.	-1.1	0.5	.	.
CC1=C(C)CN2CC(C#N)=C(N)C2C1 (stereo not drawn)	0.1	.	13.9	0.7	.	.
COc1cc2c(cc1OC)-c1c3c(cc4c1[C@@H](C2)N(C)CC4)OCO3	-3.8	97.5*	-1.3	2.0	-6.8	-258.4
CCn1nc(-c2cccs2)nc2c(=O)n(C)c(=O)nc1-2	-4.1	.	79.1*	-6.4	.	.
O=C1NC(=O)C(=Cc2ccc(Oc3ccc([N+](=O)[O-])cc3)cc2)C(=O)N1	-0.3	42.8*	2.7	0.4	-2.8	-17.3
CCN(CC)c1ccc(/C=C/[N+](=O)[O-])cc1	-0.2	2.2	70.9*	12.2	-6.9	-184.1
